Screening data from PubChem BioAssay.
The list is not random: actives were taken first. Their share in the collection is about 4%.
Hsp70 act: transcriptional activators of Hsp70 | HeLa Hsp70 promoter luciferase reporter, luminescence; scaled: vehicle 0, proteasome-inhibitor control 100% | activation, % at 10 µM | hit rate 0.04% among 200,000;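 active means activation above the mean across all tested compounds plus 3 SD, cutoff set per campaign, cut at about 5.5% in these data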;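 further: 100% = MG132 at 30 µM as the positive control and 0% = DMSO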
CHOP inh: inhibitors of CHOP induction in ER stress response. CHO-K1 CHOP-promoter luciferase, tunicamycin-induced, 15-18 h. inhibition, % at 10 µM. hit rate 3.8% among 220,000. AID 2732;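 active means compounds that reduced the stress-induced luciferase reporter signal by more than about 70% of percent inhibition, limit read from the data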;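 further: 0% = tunicamycin plus vehicle and 100% = wells without tunicamycin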
S1P3 antagonist: antagonists of human S1P3 receptor. Q99500. CHO S1P3 NFAT-BLA reporter, FRET fluorescence, antagonist mode. inhibition, % at 4.98 µM. hit rate 0.27% among 170,000;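 active means inhibition above the plate cutoff, the mean inhibition of test wells on that plate plus 3 SD, cut at about 28% in these data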;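 further: cells challenged with S1P at its EC80 of 0.8 µM; blue over green emission ratio from cleaved BLA substrate after 4 h stimulation; 0% = S1P-stimulated wells and 100% = unstimulated DMSO-only wells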
MDM2 E3 inh: blocks human Mdm2 ubiquitin ligase activity. signal enhancement, % at 5 µM. hit rate 0.11% among 210,000. cell-based MDM2 ubiquitination luciferase reporter, 2 h; 0 = plate control, 100 = twice control, blank-subtracted;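 active means signal enhancement of 30% or more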;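 further: luminescence tracks abundance of the self-degrading MDM2-luciferase fusion protein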
Target sequence (Q00987 whole entry, looked up, the tested form may be a part): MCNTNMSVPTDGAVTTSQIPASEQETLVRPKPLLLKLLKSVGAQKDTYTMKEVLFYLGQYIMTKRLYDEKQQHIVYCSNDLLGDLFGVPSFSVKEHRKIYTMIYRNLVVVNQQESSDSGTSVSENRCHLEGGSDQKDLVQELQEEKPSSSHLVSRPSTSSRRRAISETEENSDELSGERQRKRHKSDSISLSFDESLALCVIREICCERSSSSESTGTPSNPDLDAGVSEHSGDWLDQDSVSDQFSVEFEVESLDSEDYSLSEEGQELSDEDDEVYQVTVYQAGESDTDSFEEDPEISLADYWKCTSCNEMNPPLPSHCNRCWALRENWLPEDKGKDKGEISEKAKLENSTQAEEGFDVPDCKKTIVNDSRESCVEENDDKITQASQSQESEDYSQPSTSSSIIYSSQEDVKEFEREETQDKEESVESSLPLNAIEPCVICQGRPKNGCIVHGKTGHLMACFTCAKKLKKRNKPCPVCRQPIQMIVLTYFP
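Assay system: mammalian cells stably expressing self-ubiquitinating, self-degrading MDM2 E3–luciferase fusion. Quantity: 2000 cells in each well. Medium: DMEM culture medium. Compound dosing: single-point 5 µM. Timing: cell settling 4 h, compound treatment 2 h, both 37 °C. Technique: luciferase luminescence. Read-out basis: percent signal gain over controls, blank-subtracted. Benchmarks: plate controls and plate blanks.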
* hit, by the source's call; x = not tested or not shown.

SMILES	Hsp70 act	CHOP inh	S1P3 antagonist	MDM2 E3 inh
CCCn1c(SCC(=O)Nc2nc3c(s2)CCCC3)nc2c1c(=O)n(C)c(=O)n2C	-0.3	71.3*	-17.0	-15.7
COC(=O)c1cc(CN2CCN(c3ccccc3C)CC2)ccc1O	-0.3	72.0*	x	-8.3
CS/C(=N\S(=O)(=O)c1ccc(Cl)cc1)c1ccccc1	0.0	77.3*	x	10.3
COc1ccc(/C=C2\N=C(SC)N(c3ccccc3OC)C2=O)cc1	-0.3	63.3	15.8	-7.9
CCOc1ccc2nc(NC(=O)c3cccc(-c4cc5ccccc5oc4=O)c3)sc2c1	-0.4	91.7*	-13.2	-16.3
CCOCC(=O)Nc1cc(C)on1	-0.1	-11.2	-7.7	-5.3
CCC(C)[C@H](NC(=O)N1CCCCC1)C(=O)OC (stereo partly specified)	x	5.6	-2.4	-3.0
Cc1cc(NC(=O)CCCN2C(=O)/C(=C\c3cccs3)SC2=S)no1	-0.2	70.5*	-2.9	-11.3
O=C(Nc1cccc2cccnc12)c1ccc(Br)o1	-0.2	77.4*	-7.2	-12.4
CC(=O)Nc1nc(C)nc(-c2ccccc2OC(C)=O)n1	-0.1	9.2	-10.1	-4.5
CSC(=NNC(=O)c1ccc(O)cc1)SC	0.2	-26.2	x	-16.9
S=C(Nc1ccc(Nc2ccccc2)cc1)NN1CCOCC1	x	4.3	-1.5	-9.8
COc1ccc(-c2nc(C)c(C(C)=O)n2O)cc1	0.0	-16.4	x	30.3*
Cc1ccc(CSC(Nc2ccc(F)cc2)=C(C#N)C#N)cc1	-0.3	75.9*	-1.0	-16.9
COCCn1c(SCC(=O)Nc2ccc(Cl)cn2)nnc1-c1ccncc1	-0.2	26.4	-12.1	-4.0
COc1ccc(-c2nc(-c3ccc(Br)o3)no2)cc1OC	0.2	44.7	-4.0	-13.0
CC(=O)NC(c1ccc(Cl)cc1)c1c(O)ccc2ccc(O)cc12 (stereo unspecified)	-0.2	1.3	-10.7	-22.2
COc1ccc2cc3c(N)nn(C(=O)c4cccc([N+](=O)[O-])c4)c3nc2c1	-0.4	76.5*	1.3	x
Cc1cccc(OCCCC(=O)O)c1C	-0.1	70.3*	-17.7	-23.2
Cc1ccc(NC(=O)CSc2nnc(-c3n[nH]c4ccccc34)n2-c2ccccc2)c(C)c1	-0.4	2.5	3.6	-5.9
Cc1ccc(-c2csc(NC(=S)NC(=O)c3cccs3)n2)cc1	-0.4	14.8	-9.0	0.0
COc1ccc(CCC(=O)Nc2ccc(Cl)c(S(=O)(=O)N3CCCC3)c2)cc1	x	46.6	9.0	-30.2
O=c1c2ccccc2c(C=Nc2ccccc2O)c(O)n1-c1nccs1	x	4.5	-7.9	-4.5
CCCCNc1nc(N)ncc1[N+](=O)[O-]	x	17.8	7.5	-6.6
Cc1ccccc1OCc1nc(-c2ccc(NC(=O)c3ccc4c(c3)OCO4)cc2)no1	-0.2	73.8*	41.4	-36.2
SMILES	Hsp70 act	CHOP inh	S1P3 antagonist	MDM2 E3 inh
Cc1ccc(S(=O)(=O)N2CCN(C(=O)CCN3C(=O)c4ccccc4C3=O)CC2)cc1C	-0.4	29.6	-13.2	1.6
CCCc1ccc(OCc2ccc(C(=O)OC)o2)c(OC)c1	-0.1	78.0*	-3.2	20.1
CCOc1cc(C(=O)OCC(=O)Nc2cc(C)on2)ccc1OCC(C)C	-0.2	94.0*	9.5	-2.5
N=C1S/C(=C\c2cccc3ccccc23)C(=O)N1c1ccc(F)cc1	0.4	98.7*	-1.4	x
O=c1oc2ccc(Cl)cc2cc1-c1nnc(Nc2cccc(C(F)(F)F)c2)s1	-0.1	-8.0	6.2	x
O=C(N/N=C/c1ccc(Cl)c([N+](=O)[O-])c1)c1cc(-c2ccc3c4c(cccc24)CC3)n[nH]1	x	76.9*	-4.5	x
COc1cc(OC)cc(-c2nc3ccccc3c(=O)n2OC(=O)c2ccccc2C)c1	-0.1	93.6*	13.7	-13.2
O=C(NC1CCCC1)C(c1ccc(Cl)cc1)N(Cc1ccc(F)cc1)C(=O)CCl (stereo unspecified)	-0.1	46.5	1.9	-18.9
O=C(C1CC12CCCC2)N1CCC(CO)(Cc2ccccc2Cl)CC1 (stereo unspecified)	-0.4	36.3	-1.5	-4.1
Cc1ccc(C)c(/C=C/C(=O)c2ccccc(=O)c2O)c1	-0.5	93.1*	7.1	-16.4
COc1ccc(/C=C2/SC(=S)N(CCC(=O)O)C2=O)cc1	-0.6	84.3*	x	-17.5
COC(=O)/C=C1/N/C(=N\c2nc(C)cc(C)n2)N(c2ccc(Cl)cc2)C1=O	-0.5	21.6	4.7	1.8
COc1cccc(/C=N/Nc2ccc(C(=O)O)cc2)c1O	-0.2	100.9*	8.3	x
CN1CCN(S(=O)(=O)c2ccc3c4c(cccc24)C(=O)N3)CC1	-0.1	-37.0	-17.8	-7.5
N#C/C(=N\Nc1cccc([N+](=O)[O-])c1)C(=O)c1ccc(Br)cc1	-0.3	79.4*	-14.1	-16.7
COc1cccc(CNC(=O)CCC2CCCN(C(=O)C3CCOCC3)C2)c1 (stereo unspecified)	-0.1	4.0	-26.8	-16.8
COc1cc(NC(=O)Cn2ncc(Cl)c(Cl)c2=O)c(C)cc1[N+](=O)[O-]	0.2	108.6*	-14.8	-25.4
Nc1nc(Nc2ccc(Cl)cc2Cl)nc(C(F)(F)F)n1	0.9	74.9*	-8.9	9.5
C=CC[n+]1c(/C=C2\C=Cc3cc(C)ccc3N2CC)ccc2ccccc21	-0.1	71.5*	18.4	-43.2
O=C(CSc1nnc(COc2ccc(Cl)cc2)o1)OC1CCCCC1	-0.4	74.4*	-32.5	2.8
Cc1ccc(-n2c(C)cc(/C=c3/sc4nc5ccccc5n4c3=O)c2C)cc1	-0.4	84.7*	x	-5.3
COc1ccccc1CNCC(=O)Nc1ccc(C(F)(F)F)cc1	x	-14.4	-6.6	x
COC(=O)c1ccc(OCC(O)CN(CC(C)C)CC(C)C)cc1 (stereo unspecified)	-0.3	87.0*	2.4	-30.2
CCOC(=O)c1cnc(-n2nc(C)cc2C)nc1Nc1ccc(C)cc1	0.0	-15.2	x	-1.6
COc1ccc(-c2nc(N)nc(C)c2Oc2ccccc2Br)c(O)c1	0.0	95.4*	-1.0	-12.8
SMILES	Hsp70 act	CHOP inh	S1P3 antagonist	MDM2 E3 inh
O=c1oc(-c2ccc(Cl)c(Cl)c2)nn1-c1ccc(C(F)(F)F)cn1	x	9.9	-0.9	-11.6
Cc1csc(SCC(=O)c2cc(C)n(Cc3cccs3)c2C)n1	-0.5	76.5*	27.1	-21.1
CC(C)(C)c1[nH]nc2c1C(C1C=CCCC1)C(C#N)=C(N)O2 (stereo unspecified)	0.0	82.5*	x	-16.3
COc1cc(Cl)c(C)cc1NC(=O)CSc1ccccc1	-0.2	64.8	-12.1	-12.8
CC(C)(C(=O)c1ccccc1)/[N+]([O-])=C/c1ccc(Br)cc1	-0.1	x	x	x
N#CCc1ccc(NS(=O)(=O)c2ccc(C3CCCCC3)cc2)cc1	-0.2	81.1*	4.4	-8.4
COc1ccc(/C=C/C(=O)Nc2sc(Cc3ccccc3)c(C)c2C(N)=O)cc1	-0.5	74.6*	-4.2	1.2
N#C/C(=C\c1c[nH]c2ccccc12)C(=O)c1ccc(O)c(O)c1	x	-0.7	x	x
CNC(=O)c1oc(-c2ccccc2)nc1C	-0.1	-4.5	-7.3	0.4
